Source: PubChem
BB579 growth dn = growth inhibitors of yeast BB579 in restrictive medium, primary screen, yeast lifespan-shortening project, S. cerevisiae. OD615, 48 h. inhibition, % at 10 µM. 140,000 compounds, 0.51% hits. AID 804, 2007;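 active means inhibition above a set limit, 3 SD over the mean compound inhibition, cut at about 44% in these data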
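Test system: DeaD yeast strain BB579 / Buffer or medium: restrictive glucose-based CSMM-D medium / Doses: single 10 µM dose / Schedule: 4 h cell preincubation, 48 h compound exposure, 30 °C humidified / Technique: culture absorbance at 615 nm / Controls: amphotericin B positive control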
Cl transport mod = KCC2 cotransporter modulators, thallium flux, primary screen, cell-based, HEK293 KCC2, FluoZin-2 fluorescence, MLSMR; B-score of Tl+ flux slope (higher = more flux/activation; lower = inhibition) at 10 µM; Solute carrier family 12 member 5 (Homo sapiens), Q9H2X9; KCC2 cells, thallium flux FluoZin-2 fluorescence; AID 1456, 2008; 190,000 compounds, 2.2% hits;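 active means thallium flux slope and its plate-corrected score both differing from the plate sample mean at a set confidence after two filtering rounds, in either direction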;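 further: slope of fluorescence scaled to starting intensity during 10 to 20 s after thallium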
Target sequence (Q9H2X9 whole entry, looked up): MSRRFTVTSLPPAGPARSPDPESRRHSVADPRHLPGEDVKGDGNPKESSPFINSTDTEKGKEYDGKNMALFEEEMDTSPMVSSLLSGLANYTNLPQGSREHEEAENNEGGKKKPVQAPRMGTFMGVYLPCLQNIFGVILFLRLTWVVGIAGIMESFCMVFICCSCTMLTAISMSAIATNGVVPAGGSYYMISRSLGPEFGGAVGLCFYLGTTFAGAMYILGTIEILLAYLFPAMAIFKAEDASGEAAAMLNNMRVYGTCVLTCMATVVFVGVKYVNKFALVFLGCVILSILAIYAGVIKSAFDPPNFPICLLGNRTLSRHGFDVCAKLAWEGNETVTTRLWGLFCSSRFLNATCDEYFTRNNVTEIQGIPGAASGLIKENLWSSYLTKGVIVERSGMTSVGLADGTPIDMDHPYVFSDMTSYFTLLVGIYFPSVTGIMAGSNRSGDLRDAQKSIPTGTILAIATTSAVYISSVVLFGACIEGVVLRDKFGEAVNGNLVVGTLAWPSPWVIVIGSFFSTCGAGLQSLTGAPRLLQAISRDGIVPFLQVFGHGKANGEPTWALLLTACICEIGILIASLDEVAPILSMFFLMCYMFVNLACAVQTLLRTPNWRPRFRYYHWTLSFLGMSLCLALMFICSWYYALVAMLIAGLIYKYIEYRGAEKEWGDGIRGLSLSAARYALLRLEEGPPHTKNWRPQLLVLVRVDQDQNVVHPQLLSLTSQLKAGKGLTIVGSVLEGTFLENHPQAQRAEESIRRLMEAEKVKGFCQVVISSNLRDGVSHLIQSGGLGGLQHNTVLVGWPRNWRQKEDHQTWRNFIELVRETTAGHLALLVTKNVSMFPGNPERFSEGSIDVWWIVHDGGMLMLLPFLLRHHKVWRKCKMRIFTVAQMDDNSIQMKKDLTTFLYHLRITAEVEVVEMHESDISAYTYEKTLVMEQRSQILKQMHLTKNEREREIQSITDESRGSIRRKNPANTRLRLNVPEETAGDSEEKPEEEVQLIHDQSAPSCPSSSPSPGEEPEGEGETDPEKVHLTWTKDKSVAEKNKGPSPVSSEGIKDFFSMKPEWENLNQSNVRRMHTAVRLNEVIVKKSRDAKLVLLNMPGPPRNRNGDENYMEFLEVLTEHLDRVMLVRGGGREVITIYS
RAM inhibit = inhibitors of the yeast RAM network, primary screen, dse1pr::URA3 reporter, 5-FOA selection | S. cerevisiae dse1pr::URA3 reporter, 5-FOA growth OD615, 2 d; analog-sensitive cbk1-as2 kinase mutant strain | inhibition, % at 50 µM | 190,000 compounds, 1.8% hits | AID 868, 2007;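 active means inhibition above a set limit, 3 SD over mean compound inhibition, cut at about 8.4% in these data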;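 further: inhibition rescues growth on 5-FOA so higher OD means more RAM inhibition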
WT yeast gro inh = growth inhibition of WT strain, primary screen, mitochondrial fusion inhibitor project, WT and mutant strains, chemical genetic; mitochondrial fusion phenotypic screen; AID 1362, 2008; 190,000 compounds, 2.1% hits; inhibition, % at 10 µM; in the data active means inhibition above about 58%; tested in S. cerevisiae
Yeast life ext = compounds extending yeast replicative lifespan, primary screen, S. cerevisiae, OD615 | AID 775, 2007 | S. cerevisiae growth with nicotinamide; deaD strain in restrictive glucose medium | inhibition of the nicotinamide effect, % at 10 µM | 130,000 compounds, 0.68% hits;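 active means inhibition above a set limit, placed 3 SD over the median of all compounds, cut at about 26% in these data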
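Assay system: DeaD-strain S. cerevisiae. Medium: CSMM-D glucose medium, restrictive. Reagent: nicotinamide, 1.5 mM, co-present with compound. Compound: 10 µM single point, 0.25% DMSO. Schedule: culture preincubation 4 h, compound exposure 48 h, both 30 °C. Detection: absorbance at 615 nm.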
Of the large screens only hits and unclear results are named; the others gave an inactive call. This is a sample that favours compounds with a hit; in the whole collection about 5.5% have one here.

CCN(c1ccc(NC(=O)COC(=O)CCC(=O)c2ccc(F)cc2)cc1)C(C)C	none
Cc1cccc(C(=O)NC(NCc2ccco2)C(Cl)(Cl)Cl)c1 (configuration not stated)	none
O=C(COC(=O)/C=C/c1ccccc1Cl)NCCc1ccc(Cl)cc1Cl	RAM inhibit 8.6
CCCCCC/C(C)=C1/SC(=S)NC1=O	BB579 growth dn 95, Cl transport mod 53, WT yeast gro inh 86
Cc1cccc(SCC(=O)Nc2ccccc2[N+](=O)[O-])c1	none (no result: BB579 growth dn, Yeast life ext)
CCOc1ccc(-c2nn(-c3ccccc3)cc2/C=C2\SC(=S)N(C3CCS(=O)(=O)C3)C2=O)cc1 (configuration not stated)	RAM inhibit 9.3
CCOC(=O)Nc1cccc(OCC(=O)Nc2ccccc2OCC)c1	RAM inhibit 9.6
O=C(O)C1=C[C@H](c2ccc(Br)cc2)C[C@H](OCc2ccc(CO)cc2)O1	none (no result: BB579 growth dn, Yeast life ext)
N=C1C(c2nc3ccccc3s2)=C(O)CN1NC(=O)c1c[nH]c2ccccc12	RAM inhibit 8.5 (no result: BB579 growth dn, Yeast life ext)
CCN(CC)S(=O)(=O)c1cccc(C(=O)N/N=C/c2ccc(O)c(O)c2O)c1	none
O=c1cc(N2CCCCC2)c(-c2ccccc2)nn1Cc1ccccc1Cl	WT yeast gro inh 88
NS(=O)(=O)c1ccc(NC(=O)COC(=O)c2cn(-c3ccccc3)nc2-c2ccc(F)cc2)cc1	none
CCOc1ccc(NC(=O)CC2C(=O)N(C)C(=S)N2CCCc2ccccc2)cc1 (configuration not stated)	none
CCCNC(=O)CCC(NS(=O)(=O)c1ccc(C)cc1)C(=O)NCCC (configuration not stated)	Yeast life ext 80
O=C(N[C@H](C(=O)O)c1ccccc1)C1CCC(Cn2cnc3ccccc3c2=O)CC1 (some centres not stated)	none (no result: BB579 growth dn, RAM inhibit, WT yeast gro inh, Yeast life ext)
CC1CCc2sc(C(=O)NN=C3CCC(c4ccccc4)CC3)cc2C1 (configuration not stated)	none
CCN(CC)C(=N)N1c2ccccc2CCC1C (configuration not stated)	none (no result: BB579 growth dn, Yeast life ext)
O=C(Nc1nnc(-c2ccccc2Cl)o1)c1ccc(S(=O)(=O)N2CCCCCC2)cc1	Cl transport mod 8.49
O=C(O)c1cc([N+](=O)[O-])c(N2CCCC2)c([N+](=O)[O-])c1	none
CC(C)(C)n1nnnc1C(c1cccs1)N(Cc1ccccc1)Cc1cccnc1 (configuration not stated)	none
Cc1ccc(COc2ccccc2C(=S)N2CCCC2)cc1	WT yeast gro inh 61 (no result: BB579 growth dn, Yeast life ext)
COc1ccc(C2=CC(c3ccc(OC)c(OC)c3)NC(=S)N2)cc1 (configuration not stated)	none
CC1=NOC2(C1)N(C)c1ccccc1C2(C)C (configuration not stated)	none
O=C(O)C(Cc1ccccc1)N1C(=O)/C(=C/c2cccc3ccccc23)SC1=S (configuration not stated)	Cl transport mod -7.24
COc1ccc(-c2nc(CCl)cs2)cc1OC	none (no result: BB579 growth dn, Yeast life ext)
Cc1ccc2nc(-c3ccc(NC(=O)COC(=O)c4ccco4)cc3)sc2c1	none
Cc1cc(/C=N/NC(=O)C(=O)NCc2ccccn2)c(C)n1-c1ccccc1	none
Cc1cccc(NC(=O)NNC(=O)c2sccc2-n2cccc2)c1	none (no result: BB579 growth dn, Yeast life ext)
CNc1oc(C)nc1S(=O)(=O)c1ccc(C)cc1	WT yeast gro inh 68 (no result: Cl transport mod)
COc1cc2c(cc1OC)C(COc1ccc3c(C)cc(=O)oc3c1)N(C(=O)c1ccco1)CC2 (configuration not stated)	none
CCN1C(=O)C(CC(=O)Nc2ccc(Br)cc2)N(CCCc2ccccc2)C1=S (configuration not stated)	RAM inhibit 10.9
COC(=O)c1sc(S(=O)(=O)Nc2ccc(Br)cc2)c(C(=O)OC)c1C	RAM inhibit 8.7, Yeast life ext 42
O=C(NC1CCCCC1)c1ccc(CNc2nc(=S)[nH]c3ccccc23)cc1	none (no result: BB579 growth dn, Yeast life ext)
CN1C(=O)C(Cl)(Cl)C(=O)c2ccccc21	Yeast life ext 47
O=C(Nc1nc(-c2ccccn2)cs1)c1ccco1	none (no result: BB579 growth dn, Yeast life ext)
CC(c1ccco1)N(C(=O)c1ccccc1NS(=O)(=O)c1cccc([N+](=O)[O-])c1)c1ccccn1 (configuration not stated)	Yeast life ext 34
Cc1nnc(SCc2ccccc2)nc1/C=C/NOCc1ccc(Cl)cc1Cl	RAM inhibit 8.5 (no result: Cl transport mod)
C/C(C/C(C)=C1/SC(=S)NC1=O)=C1\SC(=S)NC1=O	none (no result: BB579 growth dn, Yeast life ext)
CCc1ccc(-c2nc(CN3CCC(C(=O)N4CCN(c5ccccc5)CC4)CC3)c(C)o2)cc1	Cl transport mod 2.02, WT yeast gro inh 66.1
Cc1ccc(-n2[nH]c(C)c(/C=N/Nc3ccc([N+](=O)[O-])cc3[N+](=O)[O-])c2=O)cc1C	WT yeast gro inh 70
COc1ccc(Cl)cc1CN1CCOCC1	none (no result: BB579 growth dn, RAM inhibit, WT yeast gro inh, Yeast life ext)
Cc1cc([N+](=O)[O-])nn1CC(=O)N/N=C/c1ccc(O)cc1O	none (no result: BB579 growth dn, RAM inhibit, WT yeast gro inh, Yeast life ext)
COc1cc(SC)ccc1C(=O)NCC1CCCO1 (configuration not stated)	WT yeast gro inh 86.1
COc1ccccc1NC(=O)c1ccc(-c2ccc(Br)cc2)o1	RAM inhibit 11 (no result: Cl transport mod)
Cc1cccc(C(=O)NC(NCCc2ccccc2)C(Cl)(Cl)Cl)c1 (configuration not stated)	WT yeast gro inh 58.8
CSCCC(NC(N)=O)C(=O)Nc1ccc2ccccc2c1 (configuration not stated)	none (no result: BB579 growth dn, Yeast life ext)
Fc1cccc(-c2cc3nc4c(c(NCc5ccco5)n3n2)CCCC4)c1	WT yeast gro inh 83
COc1ccc(N/C=C/C(=O)c2sc(-c3ccccc3)nc2C)cc1	RAM inhibit 9.5
CC12CCC(C(=O)N3CCC(Cc4ccccc4)CC3)(C(=O)C1=O)C2(C)C (configuration not stated)	none (no result: BB579 growth dn, Yeast life ext)
CCOC(=O)c1c(NC(=O)C2CCN(S(=O)(=O)c3cccs3)CC2)sc(C)c1C	WT yeast gro inh 75
CC(=O)Nc1cccc(NC(=O)CSc2nnnn2Cc2ccccc2)c1	WT yeast gro inh 75
COc1ccc(C2=NN(C(=O)c3cccs3)C(c3ccc(OC)cc3)C2)cc1 (configuration not stated)	none
CC(C(c1cccs1)c1c(N)n(C)c(=O)n(C)c1=O)[N+](=O)[O-] (configuration not stated)	none (no result: BB579 growth dn, RAM inhibit, WT yeast gro inh, Yeast life ext)
O=C(/C=C/c1cn(-c2ccccc2)nc1-c1ccccc1)Nc1ccc(C(=O)O)cc1	RAM inhibit 8.9 (no result: BB579 growth dn, Yeast life ext)
COc1cc(NC(=O)COC(=O)/C=C/c2ccc(OC)c(OC)c2)cc(OC)c1	none (no result: BB579 growth dn, Yeast life ext)
CCOC(=O)CN(C(=O)CSc1nnc2c(n1)[nH]c1c(C)cc(C)cc12)c1ccccc1	RAM inhibit 8.9
O=C1CN(CC(=O)N2CCOCC2)c2ccccc2O1	none
COc1ccccc1CNC(=O)CSCc1cnn(-c2ccccc2)c1-n1cccc1	none
CCOC(=O)CSc1cccc2cccnc12	Cl transport mod 15
